Tests used:
Histone deacetylase 1 = Histone deacetylase 1 (Homo sapiens, UniProt Q13547); assay: Inhibition of human recombinant HDAC1 pre-incubated for 30 mins before Ac-Leu- Gly-Lys(Ac)-AMC substrate addition and measured after 90 mins by fluorescence based assay
Histone deacetylase 2 = Histone deacetylase 2 (Homo sapiens, UniProt Q92769); assay: Inhibition of human recombinant HDAC2 pre-incubated for 30 mins before Ac-Leu- Gly-Lys(Ac)-AMC substrate addition and measured after 90 mins by fluorescence based assay
Histone deacetylase 3 = Histone deacetylase 3 (Homo sapiens, UniProt O15379); assay: Inhibition of human recombinant HDAC3 pre-incubated for 30 mins before Ac-Leu- Gly-Lys(Ac)-AMC substrate addition and measured after 90 mins by fluorescence based assay
Histone deacetylase 8 = biological target: T1, Histone deacetylase 8 (Homo sapiens, UniProt Q9BY41); assay: Inhibition of human recombinant HDAC8 pre-incubated for 30 mins before Ac-Leu- Gly-Lys(Ac)-AMC substrate addition and measured after 90 mins by fluorescence based assay
T1 sequence (Q9BY41 whole entry): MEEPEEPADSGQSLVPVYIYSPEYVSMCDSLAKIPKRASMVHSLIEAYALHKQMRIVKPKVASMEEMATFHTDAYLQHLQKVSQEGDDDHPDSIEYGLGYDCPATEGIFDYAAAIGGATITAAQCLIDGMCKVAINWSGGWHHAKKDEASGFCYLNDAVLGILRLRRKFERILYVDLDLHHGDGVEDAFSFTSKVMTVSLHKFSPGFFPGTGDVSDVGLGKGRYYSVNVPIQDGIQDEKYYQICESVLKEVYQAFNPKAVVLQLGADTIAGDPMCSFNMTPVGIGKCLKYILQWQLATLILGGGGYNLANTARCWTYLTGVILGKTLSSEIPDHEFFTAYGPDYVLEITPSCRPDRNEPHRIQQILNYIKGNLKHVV

Histone deacetylase 7 = biological target: T2, Histone deacetylase 7 (Homo sapiens, UniProt Q8WUI4); assay: Inhibition of human recombinant HDAC7 pre-incubated for 15 mins before Ac-Leu-Gly-Lys(trifluroAc)-AMC substrate addition and measured after 60 mins by fluorescence based assay
T2 sequence (Q8WUI4 whole entry): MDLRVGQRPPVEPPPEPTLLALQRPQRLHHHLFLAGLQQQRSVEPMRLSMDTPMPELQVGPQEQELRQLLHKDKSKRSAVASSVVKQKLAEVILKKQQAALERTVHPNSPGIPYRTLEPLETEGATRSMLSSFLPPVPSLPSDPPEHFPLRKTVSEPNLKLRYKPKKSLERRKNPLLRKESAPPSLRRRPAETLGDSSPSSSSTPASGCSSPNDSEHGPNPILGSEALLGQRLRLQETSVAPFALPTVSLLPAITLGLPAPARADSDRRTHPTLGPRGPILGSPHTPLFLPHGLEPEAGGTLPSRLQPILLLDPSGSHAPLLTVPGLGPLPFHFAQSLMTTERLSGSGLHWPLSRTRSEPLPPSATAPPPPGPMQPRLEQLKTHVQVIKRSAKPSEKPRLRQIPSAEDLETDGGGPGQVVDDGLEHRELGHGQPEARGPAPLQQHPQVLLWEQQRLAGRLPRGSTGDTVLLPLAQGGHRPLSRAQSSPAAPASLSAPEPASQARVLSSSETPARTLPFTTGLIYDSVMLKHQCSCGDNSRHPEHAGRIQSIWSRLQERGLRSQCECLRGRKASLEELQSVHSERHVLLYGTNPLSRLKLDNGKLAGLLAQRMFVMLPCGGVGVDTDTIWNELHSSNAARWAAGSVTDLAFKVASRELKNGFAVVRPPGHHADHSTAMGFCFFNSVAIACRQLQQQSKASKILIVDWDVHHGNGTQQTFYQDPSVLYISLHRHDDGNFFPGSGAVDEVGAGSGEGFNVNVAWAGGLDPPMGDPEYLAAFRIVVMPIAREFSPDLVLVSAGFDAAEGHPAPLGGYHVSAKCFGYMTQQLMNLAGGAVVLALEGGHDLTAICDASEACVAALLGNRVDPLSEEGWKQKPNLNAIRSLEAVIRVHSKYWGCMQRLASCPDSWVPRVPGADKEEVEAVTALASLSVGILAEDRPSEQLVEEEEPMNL

Homo sapiens [1] = species on record: Homo sapiens; assay: Selectivity index, ratio of IC50 for inhibition of human recombinant HDAC2 to IC50 for inhibition of human recombinant HDAC1
Homo sapiens [2] = species on record: Homo sapiens; assay: Selectivity index, ratio of IC50 for inhibition of human recombinant HDAC8 to IC50 for inhibition of human recombinant HDAC1
Homo sapiens [3] = species on record: Homo sapiens; assay: Selectivity index, ratio of IC50 for inhibition of human recombinant HDAC3 to IC50 for inhibition of human recombinant HDAC1
Homo sapiens [4] = species on record: Homo sapiens; assay: Selectivity index, ratio of IC50 for inhibition of human recombinant HDAC7 to IC50 for inhibition of human recombinant HDAC1
Method in brief: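 HDAC7 arm: 5 ng/mL recombinant human HDAC7 pre-incubated 15 min with inhibitor, then Ac-Leu-Gly-Lys(trifluoroAc)-AMC (20 µM) for 60 min at 37°C. Developer was trypsin with 10 μM SAHA, 15 min; fluorescence 350/460 nm. HDAC1 was run with 30 min pre-incubation, 12 µM Ac-Leu-Gly-Lys(Ac)-AMC, 90 min. Ratio of the HDAC7 IC50 to the HDAC1 IC50.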

Histone deacetylase 2, sequence (Q92769 whole entry): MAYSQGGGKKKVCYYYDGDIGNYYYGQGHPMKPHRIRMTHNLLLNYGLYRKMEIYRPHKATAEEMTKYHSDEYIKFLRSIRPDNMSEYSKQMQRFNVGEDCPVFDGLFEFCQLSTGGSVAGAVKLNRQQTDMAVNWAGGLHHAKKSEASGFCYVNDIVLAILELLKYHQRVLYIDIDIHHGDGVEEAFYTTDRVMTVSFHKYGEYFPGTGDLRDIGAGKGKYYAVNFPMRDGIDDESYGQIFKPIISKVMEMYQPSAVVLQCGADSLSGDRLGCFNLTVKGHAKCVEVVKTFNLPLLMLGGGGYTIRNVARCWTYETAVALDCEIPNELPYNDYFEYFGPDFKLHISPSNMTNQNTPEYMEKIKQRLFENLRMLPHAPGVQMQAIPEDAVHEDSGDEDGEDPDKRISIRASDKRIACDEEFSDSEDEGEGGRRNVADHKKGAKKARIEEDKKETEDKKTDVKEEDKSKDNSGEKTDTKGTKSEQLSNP
Histone deacetylase 3, sequence (O15379 whole entry): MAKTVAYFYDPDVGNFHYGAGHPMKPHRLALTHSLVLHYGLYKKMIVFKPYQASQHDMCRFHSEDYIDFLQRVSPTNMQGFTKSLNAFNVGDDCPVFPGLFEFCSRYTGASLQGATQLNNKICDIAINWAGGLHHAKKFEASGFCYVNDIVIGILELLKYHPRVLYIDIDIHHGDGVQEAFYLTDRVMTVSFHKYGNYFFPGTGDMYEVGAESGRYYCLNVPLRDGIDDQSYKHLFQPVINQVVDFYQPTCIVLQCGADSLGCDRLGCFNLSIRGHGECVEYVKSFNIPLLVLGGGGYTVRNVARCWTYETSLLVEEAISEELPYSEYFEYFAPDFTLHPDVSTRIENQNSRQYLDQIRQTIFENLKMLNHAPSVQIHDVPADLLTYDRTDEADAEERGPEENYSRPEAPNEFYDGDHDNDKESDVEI
Histone deacetylase 1, sequence (Q13547 whole entry): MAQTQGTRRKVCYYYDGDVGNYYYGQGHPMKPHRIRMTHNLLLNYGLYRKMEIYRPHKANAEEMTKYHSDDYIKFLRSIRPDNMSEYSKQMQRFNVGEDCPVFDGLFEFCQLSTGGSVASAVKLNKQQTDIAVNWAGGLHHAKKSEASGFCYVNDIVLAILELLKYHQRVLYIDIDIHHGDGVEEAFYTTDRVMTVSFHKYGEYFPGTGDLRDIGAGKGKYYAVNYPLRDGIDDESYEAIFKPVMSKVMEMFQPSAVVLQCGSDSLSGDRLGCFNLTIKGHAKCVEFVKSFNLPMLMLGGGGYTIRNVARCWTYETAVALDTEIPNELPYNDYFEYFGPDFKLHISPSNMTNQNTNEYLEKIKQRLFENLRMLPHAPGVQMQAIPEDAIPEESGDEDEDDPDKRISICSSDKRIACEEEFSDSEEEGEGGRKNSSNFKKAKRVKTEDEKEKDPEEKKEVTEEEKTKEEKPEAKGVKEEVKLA

IC50 (Histone deacetylase 1): 0.004 µM | IC50 (Histone deacetylase 2): 0.049 µM | IC50 (Histone deacetylase 3): 0.009 µM | IC50 (Histone deacetylase 8): 0.089 µM | IC50 (Histone deacetylase 7): 2.5 µM | Ratio IC50 (Homo sapiens [1]): 5 to 12 | Ratio IC50 (Homo sapiens [2]): 14 to 61 | Ratio IC50 (Homo sapiens [3]): 2 to 3 | Ratio IC50 (Homo sapiens [4]): 140 to 600
SMILES: CN(C)c1ccc(C2(C(=O)Nc3ccc(C(=O)NO)cc3)CCCC2)cc1

From ChEMBL document CHEMBL4602725 (J Med Chem, 2020)
